# Test system: K562
# Assay: Cytotoxicity against human K562 cells by MTT method
# Assay type: functional, cell-based
# How it was run: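 Improved MTT assay on K562 human leukemia cells; cis-platinum as positive control. Optical density recorded as mean ± S; IC50 calculated from OD data.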
row,Compound,IC50 [µg/mL]
1,CO[C@@H]1OC[C@]2(C)CCC[C@]3(COC(=O)[C@@]45C[C@@H](CC[C@H]43)[C@H](C)C5=O)[C@H]12 [LUDONGNIN G],> 50
2,C=C1C(=O)[C@]23C[C@H]1C[C@@H](O)[C@H]2[C@@]1(CCC[C@@]2(C)COC(=O)[C@H]21)COC3=O [LUDONGNIN A],0.25
3,C[C@H]1C(=O)[C@]23C[C@H]1CC[C@H]2[C@@]1(CCC[C@@]2(C)COC(=O)[C@H]21)COC3=O [GUIDONGNIN B],> 50
4,CO[C@@H]1OC[C@]2(C)CCC[C@]3(COC(=O)[C@@]45C[C@@H](CC[C@H]43)[C@@H](C)C5=O)[C@H]12 [LUDONGNIN F],> 50
5,C=C1C(=O)[C@]23C[C@H]1C[C@@H](O)[C@H]2[C@@]1(CCC[C@@]2(C)CO[C@H](OC)[C@H]21)COC3=O [ANGUSTIFOLIN],0.23
6,C=C1[C@@H]2C[C@@H](O)[C@H]3[C@@]4(CCC[C@@]5(C)COC(=O)[C@H]54)COC(=O)[C@]3(C2)[C@@H]1O [GUIDONGNIN A],0.3
7,C=C1C(=O)[C@]23C[C@H]1CC[C@H]2[C@]1(COC3=O)C2CC[C@@]3(C)COC(O2)[C@H]31 (some centres undefined) [SCULPONEATIN J],0.83
8,CO[C@H]1OC[C@]2(C)CCC[C@]3(COC(=O)[C@@]45C[C@@H](CC[C@H]43)[C@@H](C)C5=O)[C@H]12 [LUDONGNIN I],> 50
9,C[C@H]1C(=O)[C@]23C[C@H]1C[C@@H](O)[C@H]2[C@@]1(CCC[C@@]2(C)COC(=O)[C@H]21)COC3=O [GUIDONGNIN C],> 50
10,C=C1C(=O)[C@]23C[C@H]1CC[C@H]2[C@@]1(CCC[C@@]2(C)CO[C@@H](OC)[C@H]21)COC3=O [LUDONGNIN J],0.18
11,C=C1C(=O)[C@]23C[C@H]1C[C@@H](O)[C@H]2[C@@]1(CCC[C@@]2(C)CO[C@@H](OC)[C@H]21)COC3=O,0.87
12,CO[C@H]1OC[C@]2(C)CCC[C@]3(COC(=O)[C@@]45C[C@@H](CC[C@H]43)[C@H](C)C5=O)[C@H]12 [LUDONGNIN H],> 50

# Test system: not listed separately
# Assay: Cytotoxicity against human CA cells by SRB method
# Assay type: functional, cell-based
# How it was run: (§1)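 Sulforhodamine B (SRB) assay on CA liver cancer and HeLa cervical cancer cells; cis-platinum as positive control. Optical density recorded as mean ± S; IC50 calculated from OD data.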
row,Compound,IC50 [µg/mL]
1,C=C1C(=O)[C@]23C[C@H]1CC[C@H]2[C@@]1(CCC[C@@]2(C)CO[C@@H](OC)[C@H]21)COC3=O [LUDONGNIN J],0.09

# Test system: HeLa
# Assay: Cytotoxicity against human HeLa cells by SRB method
# Assay type: functional, cell-based
# How it was run: as §1
row,Compound,IC50 [µg/mL]
1,C=C1C(=O)[C@]23C[C@H]1CC[C@H]2[C@@]1(CCC[C@@]2(C)CO[C@@H](OC)[C@H]21)COC3=O [LUDONGNIN J],0.7
